Screening results as filed in PubChem.
Shown are actives, neighbours in structure and some others; about 1.4% of the full set was active somewhere.
hK5 inh: inhibitors of human kallikrein 5; Q9Y337; inhibition, % at 5 µM; 0.59% of 210,000 active; AID 873; recombinant hK5, fluorogenic AMC substrate cleavage;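 active = inhibition of 40% or more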;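 also: 0% = enzyme controls without compound and 100% = no-enzyme blanks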
FXIIa inh: inhibitors of human coagulation factor XIIa | P00748 | purified FXIIa, Boc-QGR-AMC fluorogenic substrate, 2 h | inhibition, % at 5 µM | 0.3% of 220,000 active; in the data active = inhibition above about 40%;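 also: 0% = enzyme with no compound and 100% = blank without enzyme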
Thrombin inh: blocks human thrombin protease activity; P00734; alpha-thrombin, Boc-VPR-AMC fluorogenic substrate cleavage; inhibition, % at 5 µM; 0.26% of 220,000 active; AID 1046;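 active = inhibition at or above 40%; inactive = inhibition below 40%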;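 also: 0% = enzyme with no compound and 100% = wells without enzyme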
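System: Human alpha-thrombin protein | Medium: pH 7.5 Tris (50 mM) with NaCl 150 mM, Tween 20 0.05% | Times: Enzyme reaction carried out at room temperature | Detection: AMC fluorescence, 355/460 nm | Evaluation: Percent inhibition scaled between no-compound controls and no-enzyme blanks | Benchmarks: Enzyme without compound as high, wells lacking enzyme as low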
m-calpain inh: calpain II (pig) inhibition; inhibition, % at 16 µM; 0.37% of 220,000 active; AID 1236; purified calpain II, fluorogenic peptide substrate, 30 min;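 active = inhibition above about 50%, limit read from the data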
FXIa inh 1536: inhibitors of human coagulation factor XIa; AID 798; 0.14% of 220,000 active; purified FXIa, Boc-Glu-Ala-Arg-AMC fluorogenic substrate; P03951; inhibition, % at 5 µM;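 active = inhibition of at least 40%; inactive = inhibition below 40%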;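 also: fluorescence of freed AMC excited at 355 nm; 0% = enzyme without compound and 100% = no enzyme blank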
Target sequence (P03951 19-387 limits assumed): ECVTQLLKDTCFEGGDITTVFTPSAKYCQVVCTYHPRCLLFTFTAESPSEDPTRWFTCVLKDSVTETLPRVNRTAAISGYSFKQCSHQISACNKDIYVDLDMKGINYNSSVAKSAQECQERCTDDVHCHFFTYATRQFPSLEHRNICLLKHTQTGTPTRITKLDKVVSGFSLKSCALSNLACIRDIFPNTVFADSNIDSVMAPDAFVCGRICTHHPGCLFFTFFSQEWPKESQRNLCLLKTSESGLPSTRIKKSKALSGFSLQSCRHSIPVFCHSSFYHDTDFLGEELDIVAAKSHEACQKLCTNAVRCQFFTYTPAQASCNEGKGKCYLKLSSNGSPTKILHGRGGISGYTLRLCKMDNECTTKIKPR
Target sequence (P03951 388-625 limits assumed): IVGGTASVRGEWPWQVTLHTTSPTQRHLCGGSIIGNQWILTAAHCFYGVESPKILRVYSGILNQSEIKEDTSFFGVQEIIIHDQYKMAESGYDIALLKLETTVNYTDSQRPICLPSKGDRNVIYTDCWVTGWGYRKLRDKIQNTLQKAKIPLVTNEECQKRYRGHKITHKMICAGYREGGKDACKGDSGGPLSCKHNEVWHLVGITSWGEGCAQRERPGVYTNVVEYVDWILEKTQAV
* hit, by the source's call; i = inactive; . = not tested or not shown.

SMILES | hK5 inh | FXIIa inh | Thrombin inh | m-calpain inh | FXIa inh 1536
O=C(NCc1ccco1)c1c[nH]c2ccc(S(=O)(=O)N3CCOCC3)cc2c1=O | -27 | 12 | 74* | -90 | -10
Cc1ccc(N=Nc2c(N)n(-c3ccccc3)[nH]c2=O)cc1 | 40* | 16 | 22 | 8 | 18
COc1cccc(NC(=S)N(CCCN2CCCC2)Cc2ccco2)c1 | 3 | 10 | 95* | -27 | -1
O=C(O)C1CCCN1C(=O)c1cncc(Br)c1 (configuration not stated) | -12 | 6 | -2 | 11 | 0
COc1ccc(C(C)NC(=O)c2ccccc2Cl)cc1OC (configuration not stated) | -12 | 0 | -3 | -6 | -1
COc1ccc(NC(=O)CSc2nnnn2-c2ccc(OC)cc2)cc1 | -18 | 17 | -10 | -27 | 0
CCCCNC(=O)C1COc2ccccc2O1 (configuration not stated) | -3 | 10 | 2 | 15 | -1
C=CCSc1nnc(-c2cc3c(-c4ccccc4)nn(C)c3s2)n1C | 52* | 18 | 16 | -30 | 5
O=C1C(C=NCCCN2CCOCC2)=C(O)c2ccccc21 | 59* | 7 | 12 | 11 | 1
N#CC1=C(N)NC(SCc2ccccc2)=C(C#N)C12CCCC2 | 45* | 19 | 25 | 40 | 10
COc1ccccc1CN1CCNC(=O)C1CC(=O)N(C)Cc1cnccn1 (configuration not stated) | 42* | 49* | 22 | 11 | 32
COC(=O)c1cccc(C(=O)Nc2ccc(C)cc2)n1 | 1 | 11 | 0 | -11 | -1
Cc1cc(-c2ccccc2C(=O)Nc2ccccc2O)on1 | -6 | 8 | -6 | 4 | 4
COC(=O)c1cccc(NC(=O)c2cccc(OC)c2)c1 | -16 | 1 | -10 | 53* | -8
Cc1nn(C)cc1CN1CCC(CO)(CCOc2ccccc2)CC1 | . | 27 | 68* | 16 | 23
Cc1cccc(C)c1-n1c(C)cc(/C=N\NC(=O)CC(=O)NC2CCCCC2)c1C | -2 | 6 | -6 | 10 | 0
COc1ccccc1NC(=O)CCS(=O)(=O)c1ccccc1 | 29 | 24 | 52* | 3 | 31
COc1cc(/C=C2\SC(=O)N(c3cccc(Cl)c3)C2=O)cc([N+](=O)[O-])c1O | 9 | 12 | 0 | 66* | 6
O=C(COC(=O)CCc1nc2ccccc2c(=O)[nH]1)Nc1ccc(Cl)cn1 | 43* | 40 | 16 | 16 | 105*
Brc1ccc(Cn2c(-c3ccc(Br)o3)nc3ccccc32)o1 | -10 | -2 | -3 | 24 | -4
Cc1nc(SCn2nnc3ccccc3c2=O)nc(C)c1C | -1 | 15 | 6 | 7 | -4
COCCNC(=S)NN=C1CCCCCC1 | 41* | 54* | 47* | 4 | 34
Cc1cc2ncn(-c3ncnc4sc5c(c34)CCC(C)C5)c2cc1C (configuration not stated) | -12 | 13 | -6 | 66* | 0
CN(C)/C(CN1CCN(C=O)CC1)=C1\N=C(c2ccccc2)OC1=O | 66* | 2 | 9 | 26 | 4
Cc1ccc(NC(=S)Nc2cccc3cnccc23)cc1 | -3 | 4 | -1 | 13 | -2
SMILES | hK5 inh | FXIIa inh | Thrombin inh | m-calpain inh | FXIa inh 1536
COc1ccc(CNC(=O)COC(=O)CC2CC3CCC2C3)cc1OC (configuration not stated) | -15 | 13 | -10 | 3 | 3
COc1ccc(CN2C(=O)c3ccccc3C2C(=O)NC2CCCCCC2)c(OC)c1 (configuration not stated) | 22 | 33 | 47* | 13 | 31
COC(=O)c1scc(C)c1NC(=O)CC1NCCNC1=O (configuration not stated) | -3 | 3 | -3 | -14 | -1
COc1ccc(CC(=O)N2CCC(Nc3nc4ccccc4n3Cc3ccc(F)cc3)CC2)cc1 | 60* | 24 | 19 | 7 | 7
O=C(O)CC12CSc3[nH]c(=O)sc3C1c1ccccc1OC2=O (configuration not stated) | 0 | 15 | 7 | 54* | 3
Cn1c(CN2CCCCC2)nc2cc([N+](=O)[O-])ccc21 | -9 | 5 | 1 | 0 | -3
COc1ccc(CCNS(=O)(=O)c2ccc3c(c2)OCCO3)cc1OC | 69* | 27 | 24 | 16 | 10
COc1ccc(/C=N/NC(=O)CN2CCN(Cc3ccccc3)CC2)cc1Br | 5 | 7 | -3 | 20 | -5
Cc1ccc(C(=O)c2c(C)oc3c2C(=O)C(=O)c2ccccc2-3)cc1 | 14 | 21 | 4 | 26 | 7
COC(=O)c1scc(C)c1NC(=O)Cc1ccccc1 | 70* | 3 | 4 | 7 | 3
Fc1ccc(CSc2nc3ccccc3[nH]2)c2ccccc12 | 0 | 19 | 4 | 59* | 9
C=CCn1cc(C(=O)NCc2ccc3c(c2)OCO3)c(=O)c2cc(S(=O)(=O)N(CC)CC)ccc21 | -5 | 13 | 42* | -6 | 6
CSc1nc(N2CCN(c3ccccc3Cl)CC2)c2ccccc2n1 | . | 11 | 0 | 30 | 4
Cc1ccc(C)c(NC(=S)NCc2cccs2)c1 | -17 | 10 | -9 | -7 | 3
CC(=O)c1cccc(NC(=O)C2CCN(S(=O)(=O)c3ccc(C)cc3)CC2)c1 | -5 | 15 | 3 | -4 | 7
COCCOC(=O)c1c(C)n(C)c2ccc(OC(=O)N3CCOCC3)cc12 | -13 | 10 | -1 | -38 | 0
Cc1ccc(Nc2nc(-c3sc(NC(=O)c4ccco4)nc3C)cs2)cc1 | 54* | 16 | 11 | -277 | 14
O=C1c2cccc3cccc(c23)C(=O)N1c1ccccn1 | 47* | 29 | 6 | -13 | 34
COc1ccc(CC(=O)Nc2ccccc2N2CCOCC2)cc1OC | 4 | 7 | -5 | -16 | 2
Cn1c(=O)n(C)c2cc([N+](=O)[O-])c(N3CCN(CCO)CC3)cc21 | 2 | 9 | 1 | 66* | 0
C=CCNC(=O)CN(c1ccc(F)cc1)S(=O)(=O)c1ccc(OC)cc1 | 4 | 54* | -2 | 31 | 12
CC(C)(C)NC(=O)c1cccc(NC(=O)c2ccc(NC(=O)c3ccco3)cc2)c1 | 0 | 5 | -2 | 24 | -8
COc1cc(NC(=O)c2cccs2)c(OC)cc1NC(=O)CCC(=O)Nc1ccc2ncccc2c1 | 54* | 15 | 19 | -60 | 27
O=C(CN1CCOCC1)Nc1cccc(S(=O)(=O)N2CCCCCC2)c1 | -1 | 3 | . | -13 | 0
Cn1cc([N+](=O)[O-])c(C(=O)Nc2cc(Oc3cccnc3)cc([N+](=O)[O-])c2)n1 | -20 | -6 | -6 | 59* | -2
